Experiment [1] has as its system Mus musculus. Description: Downregulation of COX-2 expression in ankle tissue of CII-induced DBA/1J mouse arthritic model at 25 to 50 mg/kg, ip measured 10 days post second CII booster by immunoblot analysis. In kind it is functional, organism-based.
Experiment [2] has as its target T1, P2X purinoceptor 1 (Mus musculus) (UniProt P51576).
T1 sequence (whole entry): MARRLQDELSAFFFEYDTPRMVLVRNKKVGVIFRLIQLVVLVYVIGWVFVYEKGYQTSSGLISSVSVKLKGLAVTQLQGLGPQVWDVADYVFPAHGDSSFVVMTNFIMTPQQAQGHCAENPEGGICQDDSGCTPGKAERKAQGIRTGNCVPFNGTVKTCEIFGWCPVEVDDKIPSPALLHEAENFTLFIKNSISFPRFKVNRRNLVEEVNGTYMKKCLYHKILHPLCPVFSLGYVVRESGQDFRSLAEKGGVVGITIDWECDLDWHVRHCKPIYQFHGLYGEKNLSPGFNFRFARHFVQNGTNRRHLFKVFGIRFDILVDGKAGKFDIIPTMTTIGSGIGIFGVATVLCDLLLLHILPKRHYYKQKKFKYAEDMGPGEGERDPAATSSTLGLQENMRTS
Briefly: Antagonist activity at recombinant mouse P2X1 receptor overexpressed in Xenopus oocytes assessed as inhibition of ATP-induced ion current at 10 uM preincubated for 20 mins followed by ATP induction by two-electrode voltage clamping method relative to control. Type of experiment: cell-based. The method in brief:
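Two-electrode voltage clamp on Xenopus oocytes expressing the receptor after cRNA microinjection. Current was evoked by 2 µM ATP, with test compound at 10 µM.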
(In general: Two-electrode voltage clamp holds a large cell at a set potential and records current.)

The target in experiment [3] is T2, P2X purinoceptor 7 (Homo sapiens) (UniProt Q99572).
T2 sequence (whole entry): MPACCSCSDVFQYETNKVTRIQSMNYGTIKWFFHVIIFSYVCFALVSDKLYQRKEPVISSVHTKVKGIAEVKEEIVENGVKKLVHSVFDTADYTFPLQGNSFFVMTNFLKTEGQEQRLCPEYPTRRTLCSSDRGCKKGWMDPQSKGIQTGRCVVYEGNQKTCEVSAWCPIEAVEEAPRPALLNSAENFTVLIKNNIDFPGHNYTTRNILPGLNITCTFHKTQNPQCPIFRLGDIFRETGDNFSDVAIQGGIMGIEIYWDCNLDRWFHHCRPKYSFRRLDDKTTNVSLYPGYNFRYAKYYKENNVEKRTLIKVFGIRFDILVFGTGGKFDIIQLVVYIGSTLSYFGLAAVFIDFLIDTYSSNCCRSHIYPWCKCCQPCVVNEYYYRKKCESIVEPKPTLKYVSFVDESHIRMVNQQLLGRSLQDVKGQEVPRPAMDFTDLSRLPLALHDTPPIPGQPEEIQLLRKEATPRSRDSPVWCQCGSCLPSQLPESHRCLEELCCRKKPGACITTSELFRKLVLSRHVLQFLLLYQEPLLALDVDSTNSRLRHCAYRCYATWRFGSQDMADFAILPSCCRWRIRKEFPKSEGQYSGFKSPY
Briefly: Competitive antagonist activity at recombinant human P2X7 receptor expressed in HEK293 cells assessed as inhibition of BzATP-induced intracellular ethidium bromide uptake at 0.1 to 1 uM after 2 hrs by fluorescence assay in presence of BzATP. In kind it is cell-based. The method in brief:
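HEK293 cells stably expressing recombinant human P2X7 were stimulated with BzATP, and ethidium ion accumulation was read as the measure of pore activity.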

For experiment [4], the system named is Mus musculus. Briefly: Antiarthritic activity in CII-induced DBA/1J mouse arthritic model assessed as decrease in periarticular erosion at 50 mg/kg, ip measured 10 days post second CII booster by Hematoxylin and eosin staining relative to CII-treated control. Type of experiment: functional, organism-based. Details: dose 50 mg/kg. The method in brief: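 Mouse type II collagen-induced arthritis; 50 mg/kg dosed by injection. Ankle histology was scored as cumulative arthritis injury scores against the vehicle-treated CII group.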

The next experiment concerns Rattus norvegicus. Briefly: Antiinflammatory activity in Sprague-Dawley rat assessed as decrease in carrageenan-induced paw edema at 10 mg/kg, ip preincubated for 1 hr followed by carrageenan challenge measured after 3 to 6 hrs by plethysmometer relative to control. On the technique in general: The carrageenan paw model is a standard test of acute inflammation.
The target in experiment [5] is T3, P2X purinoceptor 7 (Rattus norvegicus) (UniProt Q64663).
T3 sequence (whole entry): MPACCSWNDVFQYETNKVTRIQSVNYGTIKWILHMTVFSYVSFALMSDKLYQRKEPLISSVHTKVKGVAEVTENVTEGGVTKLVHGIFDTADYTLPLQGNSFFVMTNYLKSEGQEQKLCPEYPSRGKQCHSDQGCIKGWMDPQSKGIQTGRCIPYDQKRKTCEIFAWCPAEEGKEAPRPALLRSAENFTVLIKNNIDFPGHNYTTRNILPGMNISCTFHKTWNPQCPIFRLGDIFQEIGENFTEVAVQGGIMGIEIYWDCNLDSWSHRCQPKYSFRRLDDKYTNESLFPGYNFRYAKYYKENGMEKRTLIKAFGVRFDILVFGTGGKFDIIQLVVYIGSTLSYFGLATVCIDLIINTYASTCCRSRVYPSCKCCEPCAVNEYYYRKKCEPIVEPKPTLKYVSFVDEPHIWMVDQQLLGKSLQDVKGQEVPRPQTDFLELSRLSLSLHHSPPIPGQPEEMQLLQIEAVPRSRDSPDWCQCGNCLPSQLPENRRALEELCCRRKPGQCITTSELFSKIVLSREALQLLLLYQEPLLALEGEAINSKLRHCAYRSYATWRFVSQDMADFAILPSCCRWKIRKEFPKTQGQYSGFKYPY
Briefly: Antagonist activity at P2X7 receptor in neuropathic rat dorsal horn assessed as inhibition of long term potentiation-induced neropathic pain at 20 uM relative to control. The settings on record: Dorsal horn of spinal cord. The essentials:
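Ex vivo spinal cord preparation: LTP-induced pain signalling recorded in the dorsal horn of neuropathic rats. Pregabalin served as the positive control.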

In experiment [6] the target is T4, P2X purinoceptor 3 (Homo sapiens) (UniProt P56373).
T4 sequence (whole entry): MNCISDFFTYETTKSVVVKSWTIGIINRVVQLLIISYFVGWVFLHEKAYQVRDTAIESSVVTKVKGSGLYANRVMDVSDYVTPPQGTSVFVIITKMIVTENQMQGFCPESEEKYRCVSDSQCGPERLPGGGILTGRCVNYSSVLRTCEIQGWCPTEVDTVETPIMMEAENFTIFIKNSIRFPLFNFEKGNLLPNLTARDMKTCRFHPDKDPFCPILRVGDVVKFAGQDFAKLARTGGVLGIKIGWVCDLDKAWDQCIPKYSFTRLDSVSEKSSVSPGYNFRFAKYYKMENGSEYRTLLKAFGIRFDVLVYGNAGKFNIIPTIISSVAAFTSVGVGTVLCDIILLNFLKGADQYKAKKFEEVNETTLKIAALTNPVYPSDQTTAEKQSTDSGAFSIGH
Description: Antagonist activity at recombinant human P2X3 receptor overexpressed in Xenopus oocytes assessed as inhibition of ATP-induced ion current at 10 uM preincubated for 20 mins followed by ATP induction by two-electrode voltage clamping method relative to control. In kind it is cell-based. The essentials:
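Xenopus oocytes were microinjected with capped cRNA for human P2X3. Two-electrode voltage clamp recorded ion current evoked by 2 µM ATP. Test compound at 10 µM was scored as percent reduction of the ATP-induced current.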

The source made the active and inactive calls. The rule behind the calls is not given here.

Consider `O=C1NC(=O)N(C2CCN(C(=O)c3ccc(Cl)c(C(F)(F)F)c3)CC2)C1Cc1ccc(OS(=O)(=O)c2cccc3cnccc23)cc1` (racemic), for which the outcome in the experiment with Mus musculus [1], in the experiment with Mus musculus [4] and with Rattus norvegicus was Active. Further, the inhibition (usually the share of the control response that was lost under treatment) was found to be 16% in experiment [2], 76% in experiment [5] and 5.05% in experiment [6]. Further, in experiment [3], the inhibition result was “Active”.

Values taken from ChEMBL document CHEMBL3414458, “Discovery of novel 2,5-dioxoimidazolidine-based P2X(7) receptor antagonists as constrained analogues of KN62” (J Med Chem, 2015).
